From ChEMBL document CHEMBL4020814, “Synthesis, Binding Mode, and Antihyperglycemic Activity of Potent and Selective (5-Imidazol-2-yl-4-phenylpyrimidin-2-yl)[2-(2-pyridylamino)ethyl]amine Inhibitors of Glycogen Synthase Kinase 3” (J Med Chem, 2017)
Active and inactive are the calls of the source. The calls are words filed in the database; no cut-off is given here.

Legend:
[1] = Oral bioavailability in diabetic ZDF fa/fa rat at 8 mg/kg administered 4.5 and 0.5 hrs prior to oral glucose challenge; assay type: ADME, organism-based; settings: in vivo
[2] = Inhibition of GSK3 expressed in CHO-IR cells expressing human insulin receptor assessed as glycogen synthase activation after 30 mins by filter paper assay; assay type: cell-based, Cavia porcellus
[3] = Half life in diabetic ZDF fa/fa rat at 8 mg/kg administered 4.5 and 0.5 hrs prior to oral glucose challenge; assay type: ADME, organism-based; settings: in vivo
Rattus norvegicus [4] = test: Antidiabetic activity in diabetic ZDF fa/fa rat assessed as reduction in plasma glucose AUC at 8 mg/kg administered 4.5 and 0.5 hrs prior to oral glucose challenge by oral glucose tolerance test; assay type: functional; set-up: scale not given: the % may be the effect or the level left
Summary of the method: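 Obese 10-week-old ZDF (fa/fa) rats, n = 8/group, fasted overnight, given 8 mg/kg orally at 4.5 and 0.5 h before oral glucose challenge. Efficacy is the percent reduction in plasma glucose AUC versus untreated animals. Formulations were 15% captisol, 1% CMC or water with pH adjusted.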

[5] = Plasma concentration in diabetic db/db mouse at 30 mg/kg administered at 4.5 and 0.5 hrs prior to oral glucose challenge measured 20 mins post second dose; settings: plasma
[6] = Inhibition of human GSK3 using biotin-CREB peptide substrate after 1 hr by scintillation counting method
Mus musculus [7] = species on record: Mus musculus; test: Antidiabetic activity in diabetic db/db mouse assessed as time required for improved glucose disposal by oral glucose tolerance test; assay type: functional
Summary of the method: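 db/db mice, 6–8 per group, fasted ~6 h (food removed 3 h before prebleed), dosed orally at −4.5 and −0.5 h relative to oral glucose (vehicle 10% captisol). Tail-snip blood glucose was read by glucometer or analyzer; plasma insulin was measured by ELISA.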

[8] = biological target: Mitogen-activated protein kinase 1 (Homo sapiens, UniProt P28482); test: Inhibition of human ERK2 using myelin basic protein substrate after 1 hr by scintillation counting method
[9] = biological target: Vascular endothelial growth factor receptor 2 (Homo sapiens, UniProt P35968)
[10] = Inhibition of rat AMP kinase using SAMS peptide substrate in the presence of AMP after 1 hr by scintillation counting method
Summary of the method: (§1)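 Kinase buffer: 50 mmol/L Tris-HCl pH 7.5, 10 mmol/L MgCl2, 1 mmol/L EGTA, 1 mmol/L DTT, 25 mmol/L β-glycerophosphate, 1 mmol/L NaF, 0.01% BSA. It contained kinase, peptide substrate and activators. Compound was added in DMSO with 1 μmol/L final ATP. PKC-ζ, AMPK and pdk1 were commercial enzymes.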

[11] = biological target: Fibroblast growth factor receptor 1 (Homo sapiens, UniProt P11362)
[12] = Inhibition of human DNA-dependent protein kinase using PI as substrate after 1 hr by scintillation counting method
[13] = Stability in rat liver microsomes assessed as half life; assay type: ADME, microsome
[14] = biological target: RAC-alpha serine/threonine-protein kinase (Homo sapiens, UniProt P31749); test: Inhibition of human AKT1/PKB using phospho-AKT peptide substrate after 1 hr by scintillation counting method
[15] = biological target: Cyclin-dependent kinase 1 (Homo sapiens, UniProt P06493); test: Inhibition of human CDC2 using biotin histone H1 peptide substrate after 1 hr by scintillation counting method
[16] = biological target: Casein kinase I isoform epsilon (Homo sapiens, UniProt P49674); test: Inhibition of human CK1epsilon using biotin peptide substrate after 1 hr by scintillation counting method
[17] = biological target: T1, Serine/threonine-protein kinase Chk1 (Homo sapiens, UniProt O14757); test: Inhibition of human CHK1 using biotin-CDC25 peptide substrate after 1 hr by scintillation counting method
T1 sequence (O14757 whole entry): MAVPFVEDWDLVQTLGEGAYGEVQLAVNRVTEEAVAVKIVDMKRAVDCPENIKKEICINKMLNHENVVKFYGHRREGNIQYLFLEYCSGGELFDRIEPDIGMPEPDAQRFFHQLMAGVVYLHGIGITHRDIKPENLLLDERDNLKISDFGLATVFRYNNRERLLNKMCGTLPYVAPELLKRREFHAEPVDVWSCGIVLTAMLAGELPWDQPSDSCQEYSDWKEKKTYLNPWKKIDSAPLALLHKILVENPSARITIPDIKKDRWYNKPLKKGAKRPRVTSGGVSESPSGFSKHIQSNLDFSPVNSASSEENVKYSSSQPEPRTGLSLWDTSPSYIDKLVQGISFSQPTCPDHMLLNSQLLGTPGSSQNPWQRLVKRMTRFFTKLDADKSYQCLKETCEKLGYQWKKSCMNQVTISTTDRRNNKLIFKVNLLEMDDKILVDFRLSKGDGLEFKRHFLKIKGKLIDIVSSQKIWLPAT

[18] = biological target: Glycogen synthase kinase-3 beta (Homo sapiens, UniProt P49841); test: Inhibition of human GSK3beta using biotin-CREB peptide substrate after 1 hr by scintillation counting method
[19] = biological target: Insulin-like growth factor 1 receptor (Homo sapiens, UniProt P08069)
[20] = biological target: Glycogen synthase kinase-3 alpha (Homo sapiens, UniProt P49840); test: Inhibition of human GSK3alpha using biotin-CREB peptide substrate after 1 hr by scintillation counting method
[21] = Inhibition of human phosphatidylinositol (PI) 3-kinase using PI as substrate after 1 hr by scintillation counting method
[22] = biological target: Vascular endothelial growth factor receptor 1 (Homo sapiens, UniProt P17948)
[23] = biological target: T2, 3-phosphoinositide-dependent protein kinase 1 (Homo sapiens, UniProt O15530); test: Inhibition of human PDK1 using unactivated AKT substrate in presence of COPC, DOPS and PIP3 activators after 1 hr by scintillation counting method; summary of the method: as §1
T2 sequence (O15530 whole entry): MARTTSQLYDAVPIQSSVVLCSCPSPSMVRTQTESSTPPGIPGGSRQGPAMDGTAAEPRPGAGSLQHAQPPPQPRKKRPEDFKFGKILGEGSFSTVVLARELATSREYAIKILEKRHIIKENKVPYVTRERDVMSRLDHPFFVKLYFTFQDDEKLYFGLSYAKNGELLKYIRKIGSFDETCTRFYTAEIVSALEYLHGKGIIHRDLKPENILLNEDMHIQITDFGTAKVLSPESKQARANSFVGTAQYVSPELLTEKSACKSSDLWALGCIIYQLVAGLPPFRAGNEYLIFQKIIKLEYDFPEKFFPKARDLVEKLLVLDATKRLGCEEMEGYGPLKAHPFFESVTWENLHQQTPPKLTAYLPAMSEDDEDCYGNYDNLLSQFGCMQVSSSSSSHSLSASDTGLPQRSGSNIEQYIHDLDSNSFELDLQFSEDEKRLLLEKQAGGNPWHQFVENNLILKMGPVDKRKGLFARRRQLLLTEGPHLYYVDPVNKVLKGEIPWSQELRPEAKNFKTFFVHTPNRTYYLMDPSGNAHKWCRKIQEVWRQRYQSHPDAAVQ

Angiopoietin-1 receptor = Angiopoietin-1 receptor (Homo sapiens, UniProt Q02763)
[24] = Stability in dog liver microsomes assessed as half life; assay type: ADME, Canis lupus familiaris, microsome
[25] = biological target: T3, Protein kinase C zeta type (Homo sapiens, UniProt Q05513); test: Inhibition of human PKCzeta using biotin-PKC-86 peptide substrate after 30 mins in the presence of phosphatidylserine and diacylglycerol activators by scintillation counting; summary of the method: as §1
T3 sequence (Q05513 whole entry): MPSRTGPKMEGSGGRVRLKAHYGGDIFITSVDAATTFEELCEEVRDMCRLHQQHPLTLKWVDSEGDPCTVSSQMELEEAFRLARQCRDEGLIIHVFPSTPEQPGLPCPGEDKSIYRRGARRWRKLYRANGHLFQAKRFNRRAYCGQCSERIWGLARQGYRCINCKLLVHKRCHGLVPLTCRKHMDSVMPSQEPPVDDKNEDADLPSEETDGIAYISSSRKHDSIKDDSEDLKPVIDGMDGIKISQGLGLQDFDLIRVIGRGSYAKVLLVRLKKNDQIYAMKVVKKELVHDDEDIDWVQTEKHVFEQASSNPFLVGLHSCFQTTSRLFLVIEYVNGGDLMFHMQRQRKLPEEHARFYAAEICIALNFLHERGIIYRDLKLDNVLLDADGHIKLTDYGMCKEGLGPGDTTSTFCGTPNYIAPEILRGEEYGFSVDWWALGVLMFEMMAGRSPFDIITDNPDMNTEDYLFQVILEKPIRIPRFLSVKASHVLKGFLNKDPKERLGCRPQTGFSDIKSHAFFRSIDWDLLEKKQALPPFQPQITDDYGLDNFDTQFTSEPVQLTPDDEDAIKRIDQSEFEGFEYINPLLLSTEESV

Rattus norvegicus [26] = test: Antihyperglycemic activity in diabetic ZDF fa/fa rat assessed as plasma glucose levels at 30 mg/kg, po administered as single dose measured after 60 mins (reference value: 500 to 550 mg/dl); assay type: functional
Summary of the method: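 Twelve-week-old male ZDF (fa/fa) rats with fasted basal glucose of 500–550 mg/dL, food removed 3–4 h before dosing. A single oral dose was given with vehicle 15% captisol. Plasma glucose and insulin were measured from serial tail-snip bleeds, n = 8/group, mean ± SEM.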

Mus musculus [27] = test: Antiobesity activity in diabetic […] mouse assessed as improvement in glucose tolerance administered at 30 mg/kg, po measured post glucose challenge by oral glucose tolerance test relative to control; assay type: functional, organism-based
Summary of the method: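 ob/ob mice aged 9–10 weeks, 6–8 per group, given an oral glucose tolerance test with oral dosing at −4.5 and −0.5 h (vehicle captisol). Plasma glucose and insulin were measured after the glucose challenge. Values are mean ± SEM.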

[28] = Inhibition of human phosphodiesterase 3 using cAMP substrate after 20 mins by scintillation counting
Mus musculus [29] = test: Antidiabetic activity in diabetic db/db mouse assessed as reduction in plasma glucose AUC administered orally at 4.5 and 0.5 hrs prior to oral glucose challenge by oral glucose tolerance test; assay type: functional
Summary of the method: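 db/db mice, 6–8 per group, fasted ~6 h, dosed orally at 30 mg/kg at −4.5 and −0.5 h before oral glucose challenge. Efficacy is the percent reduction in plasma glucose AUC versus untreated animals. Vehicle was 15% captisol, 1% CMC or pH-adjusted water.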

Mus musculus [30] = test: Antiobesity activity in diabetic […] mouse assessed as improvement in glucose tolerance administered at 30 mg/kg, po measured post glucose challenge and measured after 20 hrs post compound dose by oral glucose tolerance test relative to control; assay type: functional, organism-based
Rattus norvegicus [31] = test: Antidiabetic activity in 12 weeks old obese ZDF fa/fa rat assessed as increase in plasma glucose disposal at 30 mg/kg dosed at 4.5 and 0.5 hrs prior to oral glucose challenge by oral glucose tolerance test; assay type: functional, organism-based
Rattus norvegicus [32] = test: Antihyperglycemic activity in diabetic ZDF fa/fa rat assessed as plasma glucose levels at 5 mg/kg, iv prime dose with continuous infusion at 64 ug/kg/min for 4 days (reference value: 223 +/- 18 mg/dL); assay type: functional
Mus musculus [33] = species on record: Mus musculus; test: Antidiabetic activity in streptozotocin-treated mouse fed with high fat diet assessed as reduction in post-challenge glucose AUC; assay type: functional; set-up: scale not given: the % may be the effect or the level left
Summary of the method: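 Mice on a high-fat diet with intermittent streptozotocin were dosed orally at −4.5 and −0.5 h before oral glucose challenge. Post-challenge glucose AUC and insulin were measured.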

Chain of Glycogen synthase kinase-3 beta (P49841 whole entry): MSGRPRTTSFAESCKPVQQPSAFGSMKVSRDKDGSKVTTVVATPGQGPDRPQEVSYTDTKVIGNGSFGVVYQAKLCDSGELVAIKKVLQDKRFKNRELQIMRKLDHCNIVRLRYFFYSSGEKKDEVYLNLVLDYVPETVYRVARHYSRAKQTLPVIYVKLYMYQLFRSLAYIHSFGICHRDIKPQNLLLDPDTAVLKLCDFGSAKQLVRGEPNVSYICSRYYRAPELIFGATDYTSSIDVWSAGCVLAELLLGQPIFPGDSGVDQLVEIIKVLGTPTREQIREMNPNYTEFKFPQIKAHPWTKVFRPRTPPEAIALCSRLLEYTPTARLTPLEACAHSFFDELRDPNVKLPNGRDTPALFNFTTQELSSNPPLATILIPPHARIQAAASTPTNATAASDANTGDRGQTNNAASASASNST
Chain of Fibroblast growth factor receptor 1 (P11362 whole entry): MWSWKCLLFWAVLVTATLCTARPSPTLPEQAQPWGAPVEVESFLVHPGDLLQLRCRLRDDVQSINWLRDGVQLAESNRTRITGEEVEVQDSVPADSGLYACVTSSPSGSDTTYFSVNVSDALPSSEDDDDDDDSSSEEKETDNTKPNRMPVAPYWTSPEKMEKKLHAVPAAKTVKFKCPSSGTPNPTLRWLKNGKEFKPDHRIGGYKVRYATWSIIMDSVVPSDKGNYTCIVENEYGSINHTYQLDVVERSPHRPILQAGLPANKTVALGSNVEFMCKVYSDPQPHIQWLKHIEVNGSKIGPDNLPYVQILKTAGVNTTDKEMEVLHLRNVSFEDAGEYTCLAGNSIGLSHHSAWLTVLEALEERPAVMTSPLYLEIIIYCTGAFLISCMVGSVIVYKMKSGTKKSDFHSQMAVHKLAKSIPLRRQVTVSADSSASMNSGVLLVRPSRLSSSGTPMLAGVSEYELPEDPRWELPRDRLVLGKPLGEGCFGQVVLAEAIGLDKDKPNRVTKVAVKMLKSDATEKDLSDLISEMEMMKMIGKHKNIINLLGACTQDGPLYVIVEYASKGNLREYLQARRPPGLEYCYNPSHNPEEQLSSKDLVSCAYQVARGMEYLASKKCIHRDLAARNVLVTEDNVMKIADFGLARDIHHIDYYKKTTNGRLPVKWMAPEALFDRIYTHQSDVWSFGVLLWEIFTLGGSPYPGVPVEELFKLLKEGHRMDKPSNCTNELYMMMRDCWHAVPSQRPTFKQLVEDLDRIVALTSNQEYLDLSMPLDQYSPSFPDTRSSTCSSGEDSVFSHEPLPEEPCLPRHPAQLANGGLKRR
Chain of Angiopoietin-1 receptor (Q02763 whole entry): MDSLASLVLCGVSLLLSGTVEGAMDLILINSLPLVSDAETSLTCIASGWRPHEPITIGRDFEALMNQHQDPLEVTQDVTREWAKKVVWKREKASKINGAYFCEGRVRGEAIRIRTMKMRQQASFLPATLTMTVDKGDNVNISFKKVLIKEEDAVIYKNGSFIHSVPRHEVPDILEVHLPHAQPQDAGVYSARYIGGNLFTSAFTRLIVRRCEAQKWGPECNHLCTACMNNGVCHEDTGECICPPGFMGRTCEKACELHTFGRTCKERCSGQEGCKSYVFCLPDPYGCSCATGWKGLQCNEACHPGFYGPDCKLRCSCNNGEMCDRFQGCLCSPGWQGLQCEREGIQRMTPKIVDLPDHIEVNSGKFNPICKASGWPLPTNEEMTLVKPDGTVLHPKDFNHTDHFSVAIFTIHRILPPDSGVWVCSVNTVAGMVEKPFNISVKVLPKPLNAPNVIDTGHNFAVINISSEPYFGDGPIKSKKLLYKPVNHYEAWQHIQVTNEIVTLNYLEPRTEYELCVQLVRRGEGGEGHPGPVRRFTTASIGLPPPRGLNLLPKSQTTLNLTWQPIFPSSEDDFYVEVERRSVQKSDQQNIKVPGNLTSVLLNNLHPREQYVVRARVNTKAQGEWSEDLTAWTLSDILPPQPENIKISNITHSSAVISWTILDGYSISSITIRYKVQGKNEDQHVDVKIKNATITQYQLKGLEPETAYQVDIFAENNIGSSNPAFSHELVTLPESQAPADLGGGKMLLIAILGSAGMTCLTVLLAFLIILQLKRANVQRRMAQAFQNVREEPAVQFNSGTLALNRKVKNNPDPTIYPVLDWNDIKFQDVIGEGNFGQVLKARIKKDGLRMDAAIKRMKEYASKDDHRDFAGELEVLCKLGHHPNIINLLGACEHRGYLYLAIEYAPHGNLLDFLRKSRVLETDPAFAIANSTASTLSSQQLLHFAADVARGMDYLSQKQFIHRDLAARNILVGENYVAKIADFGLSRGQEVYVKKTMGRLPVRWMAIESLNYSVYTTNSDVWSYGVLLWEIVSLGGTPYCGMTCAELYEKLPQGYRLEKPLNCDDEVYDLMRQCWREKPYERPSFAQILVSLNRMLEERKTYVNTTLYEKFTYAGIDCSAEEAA
Chain of Glycogen synthase kinase-3 alpha (P49840 whole entry): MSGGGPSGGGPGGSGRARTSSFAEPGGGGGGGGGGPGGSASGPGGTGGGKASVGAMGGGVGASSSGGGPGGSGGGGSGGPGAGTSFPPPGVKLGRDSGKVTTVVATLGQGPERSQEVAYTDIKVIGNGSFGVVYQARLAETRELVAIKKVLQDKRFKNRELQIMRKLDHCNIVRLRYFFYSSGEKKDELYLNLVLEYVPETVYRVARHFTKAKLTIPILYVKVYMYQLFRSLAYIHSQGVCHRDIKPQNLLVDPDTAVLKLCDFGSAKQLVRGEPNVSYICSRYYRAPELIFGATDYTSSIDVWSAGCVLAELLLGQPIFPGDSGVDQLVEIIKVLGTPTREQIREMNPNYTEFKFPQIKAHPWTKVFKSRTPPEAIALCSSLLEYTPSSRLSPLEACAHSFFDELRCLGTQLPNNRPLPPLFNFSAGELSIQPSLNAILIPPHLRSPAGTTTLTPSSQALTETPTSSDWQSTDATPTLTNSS
Chain of RAC-alpha serine/threonine-protein kinase (P31749 whole entry): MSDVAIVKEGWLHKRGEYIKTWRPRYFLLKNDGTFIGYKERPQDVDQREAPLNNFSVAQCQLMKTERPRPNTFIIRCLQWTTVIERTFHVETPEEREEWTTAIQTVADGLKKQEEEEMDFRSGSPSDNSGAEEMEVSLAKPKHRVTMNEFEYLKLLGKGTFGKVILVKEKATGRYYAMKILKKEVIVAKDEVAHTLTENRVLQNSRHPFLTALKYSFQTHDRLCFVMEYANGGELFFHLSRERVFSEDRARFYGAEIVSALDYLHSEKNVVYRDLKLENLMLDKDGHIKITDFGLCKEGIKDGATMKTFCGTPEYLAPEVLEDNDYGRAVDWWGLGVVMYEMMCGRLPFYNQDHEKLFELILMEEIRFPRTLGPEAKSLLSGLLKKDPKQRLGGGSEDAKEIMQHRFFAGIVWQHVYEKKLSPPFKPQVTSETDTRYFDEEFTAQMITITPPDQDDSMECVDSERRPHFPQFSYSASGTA
Chain of Cyclin-dependent kinase 1 (P06493 whole entry, canonical isoform): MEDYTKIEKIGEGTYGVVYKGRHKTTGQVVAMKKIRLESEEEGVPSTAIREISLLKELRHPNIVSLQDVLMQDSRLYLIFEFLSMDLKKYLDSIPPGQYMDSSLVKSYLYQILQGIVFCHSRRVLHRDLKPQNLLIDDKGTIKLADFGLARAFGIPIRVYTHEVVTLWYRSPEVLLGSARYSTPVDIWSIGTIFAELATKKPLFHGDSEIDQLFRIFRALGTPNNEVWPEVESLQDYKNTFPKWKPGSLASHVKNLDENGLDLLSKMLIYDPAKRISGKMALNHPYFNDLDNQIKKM
Chain of Vascular endothelial growth factor receptor 2 (P35968 whole entry): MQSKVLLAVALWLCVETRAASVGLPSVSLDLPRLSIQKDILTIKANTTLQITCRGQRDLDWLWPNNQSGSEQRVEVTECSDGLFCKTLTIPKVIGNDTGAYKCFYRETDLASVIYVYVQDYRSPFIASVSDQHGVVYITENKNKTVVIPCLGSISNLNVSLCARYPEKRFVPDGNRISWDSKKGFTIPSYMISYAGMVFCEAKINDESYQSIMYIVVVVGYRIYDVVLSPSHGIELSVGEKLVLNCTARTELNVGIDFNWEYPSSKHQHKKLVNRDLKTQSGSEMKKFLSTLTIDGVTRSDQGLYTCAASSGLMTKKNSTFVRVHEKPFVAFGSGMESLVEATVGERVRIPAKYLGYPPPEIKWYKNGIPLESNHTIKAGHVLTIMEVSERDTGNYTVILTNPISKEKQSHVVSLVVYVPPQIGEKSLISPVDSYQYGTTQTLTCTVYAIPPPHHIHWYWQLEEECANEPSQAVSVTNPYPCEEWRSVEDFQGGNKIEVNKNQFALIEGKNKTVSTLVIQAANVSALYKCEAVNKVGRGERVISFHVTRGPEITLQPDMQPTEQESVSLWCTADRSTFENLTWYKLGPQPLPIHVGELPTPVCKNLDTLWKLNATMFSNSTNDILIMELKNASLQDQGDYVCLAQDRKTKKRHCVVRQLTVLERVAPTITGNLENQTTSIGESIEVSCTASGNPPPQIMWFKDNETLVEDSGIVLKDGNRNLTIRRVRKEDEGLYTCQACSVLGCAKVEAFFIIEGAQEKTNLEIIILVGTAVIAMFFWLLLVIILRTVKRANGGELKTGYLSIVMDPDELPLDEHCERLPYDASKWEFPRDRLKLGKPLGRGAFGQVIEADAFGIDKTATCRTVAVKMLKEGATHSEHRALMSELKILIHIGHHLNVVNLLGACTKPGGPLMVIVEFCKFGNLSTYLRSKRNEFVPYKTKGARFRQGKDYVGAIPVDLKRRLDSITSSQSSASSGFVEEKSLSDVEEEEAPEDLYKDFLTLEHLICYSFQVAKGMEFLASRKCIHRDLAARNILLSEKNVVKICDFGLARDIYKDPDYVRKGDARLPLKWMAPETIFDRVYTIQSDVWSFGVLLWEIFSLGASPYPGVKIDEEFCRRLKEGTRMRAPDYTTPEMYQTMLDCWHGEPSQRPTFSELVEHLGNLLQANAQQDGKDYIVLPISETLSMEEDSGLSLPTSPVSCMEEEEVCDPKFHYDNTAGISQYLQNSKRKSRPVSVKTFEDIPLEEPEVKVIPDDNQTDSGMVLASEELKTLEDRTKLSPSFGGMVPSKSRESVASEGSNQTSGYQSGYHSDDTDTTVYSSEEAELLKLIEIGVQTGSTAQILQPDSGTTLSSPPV

Molecule Cc1c[nH]c(-c2cnc(NCCNc3ccc([N+](=O)[O-])c(N)n3)nc2-c2ccc(Cl)cc2Cl)n1 has a bioavailability [1] of 7%, an EC50 [2] of 120 nM and a half-life [3] of 58 min. The Activity (Rattus norvegicus [4]) was 24%, the concentration at 20 min [5] was 10000 ng/mL and the IC50 [6] was 2 nM.
For Cc1c(C)c2c(c(C)c1O)CCC(C)(COc1ccc(CC3SC(=O)NC3=O)cc1)O2 (stereo unspecified) [TROGLITAZONE], the Time (Mus musculus [7]) was “<=2 weeks”.
With Nc1nc(NCCNc2ncc(-c3ncc[nH]3)c(-c3ccc(Cl)cc3Cl)n2)ccc1[N+](=O)[O-] the IC50 [8] was greater than 10 µM, the bioavailability [1] was 6% and the IC50 [9] was greater than 5 µM. The IC50 [10] was greater than 10 µM, the IC50 [11] was greater than 5 µM and the EC50 [2] was 260 nM. It also gave a half-life [3] of 46 min, an IC50 [12] greater than 10 µM and a half-life [13] greater than 30 min. For the same molecule, the IC50 [14] was greater than 10 µM, the IC50 [15] was greater than 10 µM and the IC50 [16] was greater than 10 µM. For the same molecule, the IC50 [17] was greater than 10 µM, the IC50 [18] was 0.6 nM and the IC50 [19] was greater than 10 µM. It also gave an IC50 [20] of 27.1 nM, an IC50 [21] greater than 5 µM and an IC50 [22] greater than 5 µM. For the same molecule, the Activity (Rattus norvegicus [4]) was 29%, the IC50 [23] was greater than 10 µM and the IC50 (Angiopoietin-1 receptor) was greater than 25 µM. The concentration at 20 min [5] was 19000 ng/mL, the half-life [24] was greater than 30 min and the IC50 [25] was greater than 10 µM. It also gave an IC50 [6] of 1 nM.
For Cc1cnc(-c2cnc(NCCNc3ccc(C#N)cn3)nc2-c2ccc(Cl)cc2Cl)[nH]1 [LADUVIGLUSIB], the Activity (Rattus norvegicus [26]) was “>=150 mg/dl”, the IC50 [10] was greater than 10 µM and the Activity (Mus musculus [27]) was “Active”. For the same molecule, the EC50 [2] was 770 nM, the Ki [28] was 8.3 µM and the IC50 [12] was greater than 10 µM. The Activity (Mus musculus [29]) was “Dose-dependent effect”, the Activity (Mus musculus [30]) was “Active” and the Activity (Rattus norvegicus [31]) was “Active”. The Activity (Rattus norvegicus [32]) was 116 mg/dL, the IC50 [21] was greater than 10 µM and the Activity (Rattus norvegicus [4]) was 38%. The Activity (Mus musculus [33]) was 53% and the IC50 [6] was 5 nM.
